MT1-MMP act inh – blockers of MT1-MMP proenzyme processing, primary screen, HT1080 RFP-PRO-GFP cells, GFP/RFP fluorescence; Matrix metalloproteinase-14 (Homo sapiens), P50281; GFP/RFP ratio fluorescence, overnight; percent of plate control window, DMSO zero; GFP/RFP ratio change, % at 20 µM; 360,000 tested, 0.061% active; AID 651647, 2012;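 active means GFP/RFP ratio change of at least 30% with cell ATP level not reduced by more than half and red fluorescence within 50% of control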
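Assay system: HT1080 RFP-PRO-GFP cells. Benchmarks: DMSO vehicle wells and RFP-L50D-GFP reporter cell wells. Times: overnight cell settling, then overnight compound exposure, 37 °C, 5% CO2. Compound: 20 µM single dose, 1% DMSO. Read-out basis: GFP/RFP fluorescence ratio.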
HGIII-sPLA2 inh – human group III sPLA2 inhibitors, primary screen, biochemical, QFRET, BODIPY PC-A2 liposome substrate. 370,000 tested, 0.56% active. QFRET BODIPY PC-A2 liposome hydrolysis, fluorescence. Group 3 secretory phospholipase A2 (Homo sapiens), Q9NZ20. inhibition, % at 12.2 µM;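 active means inhibition above mean plus 3 SD of compounds lying within the high and low control bounds, cut at about 19% in these data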;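 further: 0% = median of test compound wells and 100% = no enzyme DMSO wells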
Target sequence (Q9NZ20 whole entry, looked up): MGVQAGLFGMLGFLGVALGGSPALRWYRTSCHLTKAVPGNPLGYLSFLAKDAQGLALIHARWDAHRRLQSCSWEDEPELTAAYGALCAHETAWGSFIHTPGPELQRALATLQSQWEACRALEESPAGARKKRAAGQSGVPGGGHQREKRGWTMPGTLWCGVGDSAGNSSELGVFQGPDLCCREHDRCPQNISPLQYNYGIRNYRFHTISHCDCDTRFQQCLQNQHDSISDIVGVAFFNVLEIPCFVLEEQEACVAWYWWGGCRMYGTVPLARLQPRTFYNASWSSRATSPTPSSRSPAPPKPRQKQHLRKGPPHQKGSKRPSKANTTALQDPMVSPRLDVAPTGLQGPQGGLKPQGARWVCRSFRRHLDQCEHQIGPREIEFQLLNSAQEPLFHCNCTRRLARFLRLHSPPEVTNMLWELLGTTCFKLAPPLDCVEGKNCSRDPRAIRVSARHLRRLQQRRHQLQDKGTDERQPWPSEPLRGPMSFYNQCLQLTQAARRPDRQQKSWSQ
TAG inh – inhibitors of triacylglycerol accumulation, primary screen, cell-based, uHTS, fluorescence, H9c2; H9c2 cells, Nile Red lipid (TAG) fluorescence; cells loaded with 200 µM oleic acid; inhibition, % at 12.5 µM; 230,000 tested, 0.66% active;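 active means pattern-corrected inhibition of lipid staining of at least 50% with the nuclear-stain viability signal not falling by more than 50%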;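 further: 0% = DMSO wells and 100% = triacsin C control wells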
Efflux pump inh – inhibitors of Candida efflux pumps in yeast, primary screen, S. cerevisiae, Nile Red, multiplex | inhibition, % at 10 µM | 330,000 tested, 0.44% active | AID 485275, 2010 | S. cerevisiae Candida pump triplex;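 active means plate passing quality check with inhibition over a set limit, or well fluorescence over plate mean plus 4 SD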;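 further: Nile Red retained in pooled yeast measured as flow cytometry median fluorescence; 0% = buffer negative control and 100% = Enniatin B positive control; higher means more Nile Red kept so more efflux inhibition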
hGIII sPLA2 conf – human group III sPLA2 inhibitors, confirmation, biochemical, QFRET, triplicate; 2,000 tested, 34% active; shares compounds with HGIII-sPLA2 inh; recombinant hGIII-sPLA2, BODIPY PC-A2 QFRET fluorescence; AID 743280, 2014; inhibition, % at 12.2 µM;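 active means mean inhibition across triplicates above the hit cutoff set in the earlier primary screen, cut at about 19% in these data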;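 further: 0% = enzyme with DMSO and 100% = DMSO wells lacking enzyme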
535nm interf – 535nm fluorescence optical interference, confirmation, artefact control for HGIII-sPLA2 inhibitor project, biochemical, QFRET; shares compounds with HGIII-sPLA2 inh; BODIPY FL product fluorescence interference; inhibition, % at 12.2 µM; 2,000 tested, 8.5% active; AID 743282, 2014;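 active means average inhibition above the solvent-only control mean plus 3 SD, cut at about 6% in these data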;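 further: 0% = DMSO with substrate plus product and 100% = DMSO with substrate alone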
BODIPY interf DR – 535nm fluorescence optical interference, dose response, artefact control for HGIII-sPLA2 inhibitor project, biochemical, QFRET; BODIPY FL product fluorescence interference, cell-free; 240 tested, under 10 active; shares compounds with HGIII-sPLA2 inh; AID 743455, 2014; IC50, µM;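 active means IC50 at or below 10 µM; inactive means IC50 above 10 µM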
Starred values were filed as active, the others as inactive; x = not tested or not shown. An excerpt weighted towards active compounds, which were near 1.3% of everything screened.

SMILES | MT1-MMP act inh | HGIII-sPLA2 inh | TAG inh | Efflux pump inh | hGIII sPLA2 conf | 535nm interf | others
Cn1c(=O)c2c(nc(SCCN3CCOCC3)n2C)n(C)c1=O | -3.9 | -2.8 | -8.0 | 0.2 | x | x
O=C(Oc1ccc(-c2nnco2)cc1)c1cc(S(=O)(=O)N2CCOCC2)ccc1F | 7.4 | -1.4 | 5.2 | x | x | x
CCCCCCCCCCn1ccc(=N)cc1 | -14.2 | 11.0 | 8.9 | 1.3 | x | x
O=C(c1cccc(F)c1)N1CCCC(c2nc(-c3cccs3)no2)C1 (configuration not stated) | x | -4.0 | x | x | x | x
O=C(NNC(=S)NC1CCCCC1)c1ccccc1O | -4.9 | 44.3* | -4.9 | -0.2 | 43.6* | -0.5 | BODIPY interf DR=>122
Cc1cccc(C(=O)NC(=S)N2CCN(C(=S)NC(=O)c3cccc(C)c3)CC2)c1 | 8.4 | 29.3* | x | -0.2 | 18.7 | -5.0
CC1(C)CC(=O)C=C(NCCN2CCN(C(=S)NC3CCCCC3)CC2)C1 | -1.2 | 5.9 | -1.0 | -0.1 | x | x
COc1ccc(NC(=S)NNC(=O)C2CC2c2ccc(C)cc2)cc1 (configuration not stated) | 0.0 | 21.4* | x | 0.1 | 21.9* | -1.5
S=C(Nc1ccccc1Oc1ccccc1)Nc1cccc(Cl)c1Cl | -3.0 | 21.6* | -5.6 | 0.0 | 30.1* | 6.7*
N#Cc1c(Cl)nsc1NN | -1.1 | 19.6* | x | 0.3 | 18.6 | 13.7*
COc1ccc(Oc2nc(-c3ccncc3)nc3ccccc23)cc1 | -5.0 | 3.1 | 21.1 | 0.0 | x | x
O=[N+]([O-])c1cc(Cl)cc(/C=N/NC(=S)Nc2ccc(S(=O)(=O)N3CCOCC3)cc2)c1O | -8.6 | 68.6* | -5.0 | 0.4 | 70.4* | 19.1*
CC(C)(C)C(=O)OC12CCCN(C1)/C(=C/c1ccc(C#N)cc1)C2 (configuration not stated) | x | 2.9 | x | x | x | x
Cc1cc(NS(=O)(=O)c2ccc(N3C(=O)C4C5C=CC(C5)C4C3=O)cc2)nc(C)n1 (configuration not stated) | -1.2 | 21.1* | x | -0.1 | -0.5 | -7.0
COC(=O)[C@]12C[C@H](CC(=O)N3CCN(C(=O)c4ccco4)CC3)C(=O)N(CCC3=CCCCC3)C1=C[C@H](C(C)(C)C)O[C@@H]2C | x | -4.6 | x | x | x | x
O=C(NNC(=S)Nc1ccc(F)cc1)C1CC1c1ccc(Cl)cc1 (configuration not stated) | 3.6 | 20.1* | x | -0.2 | 35.1* | 0.2 | BODIPY interf DR=>122
CN1CCC(=NNC(=O)C(=O)NC(C)(C)C)CC1 | 4.2 | 22.5* | x | 0.1 | 1.9 | -8.9
O=c1c2cc3cc(Cl)ccc3nc2ncn1CCc1c[nH]c2ccccc12 | x | -37.0 | x | x | x | x
Cn1c(NC(=S)Nc2ccccc2)nc2ccccc21 | 8.9 | 38.6* | x | 0.3 | 34.9* | 6.3*
COc1cc(C(=O)NNC(=S)NC(=O)c2ccc3c(c2)OCO3)cc(OC)c1OC | 2.1 | 24.3* | 10.3 | -0.1 | 37.0* | -16.1 | BODIPY interf DR=>122
N=C1C(c2nc3ccccc3[nH]2)=C(O)CN1c1ccccc1 | 5.5 | 21.7* | 5.7 | -0.2 | 13.7 | -4.7
COc1cc(OC)c(OC)cc1CNCc1ccco1 | -4.0 | -1.0 | x | -0.2 | x | x
C=CCNc1cc(=O)n(Cc2ccccc2)c(=O)[nH]1 | 1.1 | 19.3* | -11.9 | 0.0 | -1.7 | -3.4
NNc1nc(-c2ccccc2)c2cc(Cl)ccc2n1 | -2.0 | 19.3* | -16.2 | 0.1 | 26.0* | 4.5
O=C(NNC(=S)NC(=O)c1ccco1)c1ccc(NC(=O)c2ccccc2)cc1 | 1.5 | 16.4 | x | -0.1 | x | x
SMILES | MT1-MMP act inh | HGIII-sPLA2 inh | TAG inh | Efflux pump inh | hGIII sPLA2 conf | 535nm interf | others
Oc1ccc(Br)cc1/C=N/NC(=S)NCCc1ccccc1 | 2.9 | 25.7* | x | 0.0 | 24.1* | 5.0
CC(C)C[C@@H]1COc2cc(Br)ccc2S(=O)(=O)N1Cc1cn(CCC2OCCCO2)nn1 | x | 22.5* | x | x | -0.2 | -28.9
Cc1ccc(-c2cc(C(=O)NN=Cc3c(O)ccc4ccccc34)[nH]n2)cc1C | x | 26.4* | x | x | -17.0 | -9.9
O=C(NC(=S)NNC(=O)c1ccccc1O)c1ccco1 | 7.1 | 27.6* | x | -0.3 | 19.0 | -4.7
CC(/C=C1\SC(=S)N(NS(=O)(=O)c2ccccc2)C1=O)=C\c1ccccc1 | 22.9 | -13.7 | 7.5 | 0.1 | x | x
CC1(C(=O)NC(=S)NNC(=O)c2ccncc2)CCCCC1 | -2.6 | 26.4* | 2.6 | 0.0 | 20.1* | -11.2
COCCCNC(=O)c1ccc(Cn2c(=O)c3ccccc3n(CC(=O)NCCc3ccc(OC)c(OC)c3)c2=O)cc1 | -2.0 | 9.4 | -2.0 | 0.0 | x | x
O=C1N[C@@H](Cc2ccccc2)C(=O)N2[C@@H]3N(S(=O)(=O)c4ccccc4)c4ccccc4[C@]3(Br)C[C@@H]12 | 0.8 | -7.9 | 29.2 | 0.3 | x | x
COc1cc(C(=O)Nc2ccncc2)cc(OC)c1OC | 20.9 | 20.6* | x | -0.1 | -3.0 | -8.0
O=C(CSc1ccc(Cl)cc1)N1CCN(c2ncc(C(F)(F)F)cc2Cl)CC1 | 5.2 | 1.4 | -20.3 | -0.1 | x | x
COc1cc(C(=O)NC(=S)NNC(=O)c2cnccn2)cc(OC)c1OC | 4.3 | 21.2* | x | -0.1 | 9.6 | -6.0
COc1ccccc1-c1cc(NC=O)c2ncc(-c3cccc(C(C)=O)c3)n2c1 | -7.7 | -0.9 | 15.4 | x | x | x
CCN(CC)CCOC(=O)/C=C/c1ccccc1 | 2.8 | 10.1 | 0.9 | 0.1 | x | x
O=C(N/N=C/c1c(O)ccc2ccccc12)c1ccc(CO)nc1 | -54.0 | 25.2* | x | 0.1 | 12.3 | -5.7
CCCCOc1ccc(C(=O)NCC(=O)NC2CCC(C)CC2)cc1 (configuration not stated) | 6.0 | 10.4 | -0.7 | -0.1 | x | x
O=C(NNC(=S)Nc1ccc(Br)cc1)c1cccnc1 | 1.5 | 19.3* | x | -0.4 | 30.6* | -1.1 | BODIPY interf DR=>122
COC(=O)c1ccccc1-c1ccc(/C=N/NC(=O)c2cc3ccccc3o2)o1 | 1.4 | -19.7 | x | 0.3 | x | x
Cc1cccc(-c2cccc3c4c([nH]c23)[C@@H]2C[C@H](N(C)C(=S)Nc3ccc(C#N)cc3)[C@H]([C@H](C)O)CN2CC4)c1 | x | 5.7 | x | x | x | x
COc1ccc(/C=N/NC(=O)c2cccc(NC(C)=O)c2)c(C(=O)O)c1OC | -5.3 | 2.9 | x | 0.1 | x | x

Bioassay records from PubChem.
